The values that follow come from ChEMBL document CHEMBL1134591, “N-Aryl sulfonyl homocysteine hydroxamate inhibitors of matrix metalloproteinases: further probing of the S(1), S(1)', and S(2)' pockets” (J Med Chem, 2001).

One assay deals with Stromelysin-1 (Homo sapiens, UniProt P08254). As to the kind of experiment: In vitro inhibitory activity against matrix metalloprotease-3. The essentials:
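MMP-3 activated with APMA (4-aminophenylmercuric acetate); cleavage of quenched fluorogenic substrate (7-methoxycoumarin-4-yl)-Arg-Pro-Lys-Pro-Tyr-Ala-Nva-Trp-Met-Lys(Dnp)-NH₂ at the Ala–Nva bond monitored; IC50 (nM) derived.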

Assay [1] addresses Matrix metalloproteinase-9 (Homo sapiens, UniProt P14780). As to the kind of experiment: In vitro inhibition of human matrix metalloprotease-9. The essentials:
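APMA-activated enzyme, fluorogenic quenched peptide substrate Dnp-Pro-Cha-Gly-Cys(Me)-His-Ala-Lys(Nma)-NH₂, cleaved between Gly and Cys; inhibition read as substrate cleavage, reported as IC50 (nM).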

A further assay concerns the target T1, Interstitial collagenase (Homo sapiens, UniProt P03956).
T1 sequence (P03956 whole entry): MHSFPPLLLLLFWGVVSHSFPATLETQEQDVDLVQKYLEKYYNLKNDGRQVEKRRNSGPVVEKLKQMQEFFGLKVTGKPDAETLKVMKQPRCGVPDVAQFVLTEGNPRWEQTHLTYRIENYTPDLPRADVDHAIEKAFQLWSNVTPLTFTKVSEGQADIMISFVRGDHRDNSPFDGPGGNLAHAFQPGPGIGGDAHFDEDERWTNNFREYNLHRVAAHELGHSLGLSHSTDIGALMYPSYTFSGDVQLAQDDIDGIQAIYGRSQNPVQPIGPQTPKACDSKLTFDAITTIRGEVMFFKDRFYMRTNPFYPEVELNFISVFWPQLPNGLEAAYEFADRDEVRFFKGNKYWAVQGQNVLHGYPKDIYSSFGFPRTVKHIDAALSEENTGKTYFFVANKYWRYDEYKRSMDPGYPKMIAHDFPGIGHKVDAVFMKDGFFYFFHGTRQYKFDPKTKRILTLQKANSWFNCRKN
As to the kind of experiment: In vitro inhibition of human matrix metalloprotease-1.

The target in assay [2] is 72 kDa type IV collagenase (Homo sapiens, UniProt P08253). As to the kind of experiment: In vitro inhibition of human matrix metalloprotease-2.
The target in a further assay is Collagenase 3 (Homo sapiens, UniProt P45452). The experiment in a line: In vitro inhibition of human matrix metalloprotease-13.

SMILES strings stand for the structures.

Stromelysin-1, sequence (P08254 whole entry): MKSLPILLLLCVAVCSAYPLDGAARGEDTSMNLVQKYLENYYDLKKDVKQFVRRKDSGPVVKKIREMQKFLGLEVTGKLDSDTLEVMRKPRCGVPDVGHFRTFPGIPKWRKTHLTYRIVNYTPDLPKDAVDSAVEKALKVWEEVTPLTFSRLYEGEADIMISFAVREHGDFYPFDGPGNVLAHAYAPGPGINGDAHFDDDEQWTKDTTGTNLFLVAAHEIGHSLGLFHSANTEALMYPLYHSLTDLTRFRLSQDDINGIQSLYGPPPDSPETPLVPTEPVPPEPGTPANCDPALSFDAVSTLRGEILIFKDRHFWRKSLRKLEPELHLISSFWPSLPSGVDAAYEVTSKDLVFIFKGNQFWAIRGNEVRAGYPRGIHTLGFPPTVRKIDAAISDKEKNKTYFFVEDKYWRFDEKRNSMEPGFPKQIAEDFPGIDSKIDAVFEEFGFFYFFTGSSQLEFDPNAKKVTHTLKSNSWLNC
Matrix metalloproteinase-9, sequence (P14780 whole entry): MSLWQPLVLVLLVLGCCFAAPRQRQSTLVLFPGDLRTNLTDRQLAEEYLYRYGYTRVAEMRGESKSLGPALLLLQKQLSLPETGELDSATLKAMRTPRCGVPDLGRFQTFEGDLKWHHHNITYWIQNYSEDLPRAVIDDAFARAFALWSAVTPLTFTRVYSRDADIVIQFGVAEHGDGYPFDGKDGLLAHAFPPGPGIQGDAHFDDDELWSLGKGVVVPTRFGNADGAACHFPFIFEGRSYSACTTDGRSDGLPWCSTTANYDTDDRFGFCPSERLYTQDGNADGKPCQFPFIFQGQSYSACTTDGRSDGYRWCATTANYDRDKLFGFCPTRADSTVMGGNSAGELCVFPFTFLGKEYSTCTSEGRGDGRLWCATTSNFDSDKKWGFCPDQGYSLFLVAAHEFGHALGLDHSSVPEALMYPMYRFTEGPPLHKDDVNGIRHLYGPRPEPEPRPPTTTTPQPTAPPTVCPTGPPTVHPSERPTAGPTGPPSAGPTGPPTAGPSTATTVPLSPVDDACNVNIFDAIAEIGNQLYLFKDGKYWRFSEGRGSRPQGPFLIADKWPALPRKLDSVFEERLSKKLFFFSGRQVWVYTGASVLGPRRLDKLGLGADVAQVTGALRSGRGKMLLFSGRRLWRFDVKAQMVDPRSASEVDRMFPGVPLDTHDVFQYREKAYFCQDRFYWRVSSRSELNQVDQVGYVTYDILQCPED
72 kDa type IV collagenase, sequence (P08253 whole entry): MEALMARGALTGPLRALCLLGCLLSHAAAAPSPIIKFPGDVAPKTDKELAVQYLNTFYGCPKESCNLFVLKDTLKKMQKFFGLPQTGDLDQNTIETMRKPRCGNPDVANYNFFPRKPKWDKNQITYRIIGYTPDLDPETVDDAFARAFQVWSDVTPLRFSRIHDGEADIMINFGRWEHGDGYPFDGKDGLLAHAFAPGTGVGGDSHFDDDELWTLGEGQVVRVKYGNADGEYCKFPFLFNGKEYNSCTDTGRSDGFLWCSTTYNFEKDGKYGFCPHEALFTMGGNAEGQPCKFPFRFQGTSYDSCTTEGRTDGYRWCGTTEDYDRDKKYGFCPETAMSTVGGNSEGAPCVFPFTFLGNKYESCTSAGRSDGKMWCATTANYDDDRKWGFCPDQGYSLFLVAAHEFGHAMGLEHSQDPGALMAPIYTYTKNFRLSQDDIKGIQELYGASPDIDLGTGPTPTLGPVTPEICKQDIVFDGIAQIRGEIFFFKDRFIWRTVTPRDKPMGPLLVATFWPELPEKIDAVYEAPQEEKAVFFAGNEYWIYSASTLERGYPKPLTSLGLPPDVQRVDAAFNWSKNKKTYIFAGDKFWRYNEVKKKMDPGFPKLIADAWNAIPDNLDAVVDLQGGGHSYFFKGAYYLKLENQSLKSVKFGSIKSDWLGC

The IC50 is the midpoint of a concentration-inhibition curve. The low end stands for greater potency, the high end for weaker potency. With `CCC(C(=O)NO)N(CC(C)C)S(=O)(=O)c1ccc(OC)cc1` (centres undefined), the half-maximal inhibitory concentration (IC50) is 45 nM against Stromelysin-1; 7 nM in assay [1]; 384 nM against Interstitial collagenase; 53 nM in assay [2]; 96 nM on Collagenase 3.

As to `COc1ccc(S(=O)(=O)N(CC(C)C)C(CCSCc2cccnc2)C(=O)NO)cc1` (centres undefined), the IC50 against Stromelysin-1 stood at 6.2 nM; in assay [1], 3 nM; against Interstitial collagenase, 126 nM; in assay [2], 6.3 nM; against Collagenase 3 it was 16.2 nM.

With `COc1ccc(S(=O)(=O)N(CC(C)C)C(CCSCc2ccc(OCc3ccccc3)cc2)C(=O)NO)cc1` (centres undefined), the values for the IC50 (against Stromelysin-1; in assay [1]) were 29 nM and 8 nM, respectively.

For `COc1ccc(S(=O)(=O)N(CC(=O)N2CCOCC2)C(CCSCc2ccccc2)C(=O)NO)cc1` (centres undefined), the IC50 on Stromelysin-1 was found to be 195 nM; in assay [1] it was 29 nM; against Interstitial collagenase, 532 nM; in assay [2] it was 16 nM; on Collagenase 3 it was 23 nM.

In the case of `COc1ccc(S(=O)(=O)N(CC(=O)NCc2c(OC)cc(OC)cc2OC)C(CCSCc2ccccc2)C(=O)NO)cc1` (centres undefined), the IC50 was found to be 2.5 nM on Stromelysin-1; 0.3 nM in assay [1]; 49 nM at Interstitial collagenase; 1.2 nM in assay [2]; 1.6 nM against Collagenase 3.

Consider `CC(C)CN(C(CCSCc1ccccc1)C(=O)NO)S(=O)(=O)c1ccc(Br)cc1` (centres undefined), for which the IC50 against Stromelysin-1 is 15.1 nM; in assay [1] it was 4.3 nM; against Interstitial collagenase, 164 nM; in assay [2], 16 nM; at Collagenase 3, 14 nM.

In the case of `COc1ccc(CNC(=O)CN(C(CCSCc2ccccc2)C(=O)NO)S(=O)(=O)c2ccc(OC)cc2)cc1` (centres undefined), the IC50 against Stromelysin-1 amounted to 0.9 nM; in assay [1], 0.2 nM; at Interstitial collagenase, 19 nM; in assay [2], 0.7 nM; at Collagenase 3 it was 0.7 nM.

`COc1ccc(S(=O)(=O)N(CC(C)C)C(CCS(=O)(=O)Cc2ccccc2)C(=O)NO)cc1` (centres undefined): the half-inhibitory concentration (IC50) against Stromelysin-1 was determined as 10.3 nM; in assay [1], 0.9 nM; at Interstitial collagenase, 396 nM; in assay [2], 4.22 nM; against Collagenase 3, 11.8 nM.

For `COc1ccc(S(=O)(=O)N(CC(=O)NC2CCCCC2)C(CCSCc2ccccc2)C(=O)NO)cc1` (centres undefined), the IC50 against Stromelysin-1 was determined as 1.6 nM; in assay [1], 0.2 nM; against Interstitial collagenase it was 16 nM; in assay [2], 1 nM; at Collagenase 3 it was 0.8 nM.

On to `COc1ccc(S(=O)(=O)N(CC(C)C)C(CCSCc2ccc(-c3ccccc3)cc2)C(=O)NO)cc1` (centres undefined), for which the IC50 against Stromelysin-1 amounted to 20 nM; in assay [1] it was 0.2 nM; in assay [2], 30 nM.

`COc1ccc(S(=O)(=O)N(CC(=O)NC(c2ccccn2)c2ccccn2)C(CCSCc2ccccc2)C(=O)NO)cc1` (centres undefined): the IC50 at Stromelysin-1 came out at 1.1 nM; in assay [1], 0.2 nM; against Interstitial collagenase it was 39 nM; in assay [2] it was 0.4 nM; against Collagenase 3, 0.4 nM.

Take `CC(C)CN(C(CCSCc1ccccc1)C(=O)NO)S(=O)(=O)c1ccc(-c2ccccc2)cc1` (centres undefined): the concentration for half-maximal inhibition (IC50) stood at 90 nM at Stromelysin-1, 2.5 nM in assay [1], 4.1 nM in assay [2] and 3.8 nM on Collagenase 3.

For the molecule `COc1ccc(S(=O)(=O)N(CC(=O)NCc2cc(OC)cc(OC)c2)C(CCSCc2ccccc2)C(=O)NO)cc1` (centres undefined), the IC50 on Stromelysin-1 is 4.7 nM; in assay [1] it was 0.6 nM; against Interstitial collagenase, 36 nM; in assay [2], 1.6 nM; against Collagenase 3, 2.3 nM.

Turning to `COc1ccc(S(=O)(=O)N(CC(C)C)C(CCSCc2ccccc2)C(=O)NO)cc1` (centres undefined), the concentration for half-maximal inhibition (IC50) against Stromelysin-1 is 0.7 nM; in assay [1], less than 0.1 nM; against Interstitial collagenase, 104 nM; in assay [2], 0.7 nM; at Collagenase 3 it was 12 nM.

On to `COc1ccc(S(=O)(=O)N(CC(C)C)C(CCSCc2c(F)c(F)c(F)c(F)c2F)C(=O)NO)cc1` (centres undefined), for which the IC50 against Stromelysin-1 turned out to be 705 nM; in assay [1] it was 149 nM; in assay [2] it was 1810 nM; at Collagenase 3, 407 nM.

For the molecule `COc1ccc(S(=O)(=O)N(CC(=O)NCc2ccccc2)C(CCSCc2ccccc2)C(=O)NO)cc1` (centres undefined), the IC50 is 1.6 nM against Stromelysin-1; 0.2 nM in assay [1]; 51 nM against Interstitial collagenase; 0.7 nM in assay [2]; 0.5 nM on Collagenase 3.

Consider `COc1ccc(S(=O)(=O)N(CC(=O)NCC2CCCCC2)C(CCSCc2ccccc2)C(=O)NO)cc1` (centres undefined), for which the IC50 in assay [1] came out at 0.01 nM; in assay [2], 0.3 nM.

`COc1ccc(S(=O)(=O)N(CC(C)C)C(CCSCc2ccsc2)C(=O)NO)cc1` (centres undefined): the IC50 stood at 5.4 nM on Stromelysin-1; 1 nM in assay [1]; 188 nM on Interstitial collagenase; 3.2 nM in assay [2]; 5.1 nM against Collagenase 3.

In the case of `CC(C)CN(C(CCSCc1ccccc1)C(=O)NO)S(=O)(=O)c1ccc(Oc2ccccc2)cc1` (centres undefined), the IC50 against Stromelysin-1 turned out to be 4.2 nM; in assay [1], 0.5 nM; in assay [2], 1.6 nM; at Collagenase 3, 3.2 nM.

For the molecule `COc1ccc(S(=O)(=O)N(CC(=O)NC(C2CCCCC2)C2CCCCC2)C(CCSCc2ccccc2)C(=O)NO)cc1` (centres undefined), the figures for the IC50 in assay [1] and in assay [2] were 1.88 nM and 8.82 nM, respectively.

Regarding `COc1ccc(S(=O)(=O)N(CC(=O)NC(c2ccccc2)c2ccccc2)C(CCSCc2ccccc2)C(=O)NO)cc1` (centres undefined), the IC50 against Stromelysin-1 was determined as 3.7 nM; in assay [1] it was 0.5 nM; in assay [2] it was 2.3 nM; at Collagenase 3 it was 4.5 nM.

With `COc1ccc(S(=O)(=O)N(CC(=O)NCc2cccnc2)C(CCSCc2ccccc2)C(=O)NO)cc1` (centres undefined), the 50% inhibitory concentration (IC50) is 2.2 nM at Stromelysin-1, 0.2 nM in assay [1], 1.2 nM in assay [2] and 1.1 nM against Collagenase 3.

`COc1ccc(S(=O)(=O)N(CC(C)C)C(CCSCc2cccc(OC)c2)C(=O)NO)cc1` (centres undefined): the IC50 against Stromelysin-1 came out at 5.7 nM; in assay [1], 3.2 nM; against Interstitial collagenase, 297 nM; in assay [2], 3.78 nM; at Collagenase 3 it was 5.3 nM.
